# Activity calls are given as the source filed them. No cut-off for these calls is given here.
# Tests used:
# [1] = molecular target: ALK tyrosine kinase receptor (Homo sapiens, UniProt Q9UM73); experiment: Inhibition of ALK (unknown origin)
# Ephrin type-A receptor 4 = Ephrin type-A receptor 4 (Homo sapiens, UniProt P54764); experiment: Inhibition of EphA4 (unknown origin)
# [2] = molecular target: Receptor tyrosine-protein kinase erbB-2 (Homo sapiens, UniProt P04626); experiment: Inhibition of ErbB2 (unknown origin)
# [3] = molecular target: Mitogen-activated protein kinase 1 (Homo sapiens, UniProt P28482); experiment: Inhibition of ERK2 (unknown origin)
# [4] = molecular target: Insulin-like growth factor 1 receptor (Homo sapiens, UniProt P08069); experiment: Inhibition of IGF1R (unknown origin)
# [5] = molecular target: Mitogen-activated protein kinase 8 (Homo sapiens, UniProt P45983); experiment: Inhibition of JNK1 (unknown origin)
# [6] = molecular target: Mast/stem cell growth factor receptor Kit (Homo sapiens, UniProt P10721); experiment: Inhibition of Kit (unknown origin)
# [7] = molecular target: Serine/threonine-protein kinase 10 (Homo sapiens, UniProt O94804); experiment: Inhibition of LOK (unknown origin)
# [8] = molecular target: Serine/threonine-protein kinase PAK 4 (Homo sapiens, UniProt O96013); experiment: Inhibition of PAK4 (unknown origin)
# [9] = molecular target: Platelet-derived growth factor receptor alpha (Homo sapiens, UniProt P16234); experiment: Inhibition of PDGFRalpha (unknown origin)
# [10] = molecular target: Protein kinase C beta type (Homo sapiens, UniProt P05771); experiment: Inhibition of PKCbeta2 (unknown origin)
# [11] = molecular target: Ribosomal protein S6 kinase alpha-1 (Homo sapiens, UniProt Q15418); experiment: Inhibition of Rsk1 (unknown origin)
# [12] = molecular target: Serine/threonine-protein kinase Sgk1 (Homo sapiens, UniProt O00141); experiment: Inhibition of SGK (unknown origin)
# [13] = molecular target: Tyrosine-protein kinase ZAP-70 (Homo sapiens, UniProt P43403); experiment: Inhibition of ZAP70 (unknown origin)
# MX1 = experiment: Antitumor activity against human MX1 cells harboring PTEN null mutation xenografted in mouse assessed as tumor growth inhibition at 5 mg/kg, po; assay type: functional; settings: read-out: TGI
# How it was run: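 Human tumor xenografts in mice were dosed orally at the indicated mg/kg. Tumor volume was measured with calipers as (L×W×W)/2. %TGI = 100 × [1 − (AUC treatment/d)/(AUC vehicle/d)], using the area under the fitted tumor-growth curve per day for each dose group relative to vehicle.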
# LoVo = experiment: Antitumor activity against human LoVo cells harboring KRAS G13D/CDKN2A P48L/FBXW7 R505C/MSH2/SMO G16_L17insLL/A324T/NF1 R1276Q/Y1607fs17/APC1114 mutant xenografted in mouse assessed as tumor growth inhibition at 10 mg/kg, po; assay type: functional; settings: read-out: TGI
# How it was run: (§1)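 Single-agent dose ranging in human tumor xenograft mice at 2.5, 5 or 10 mg/kg oral. Tumor volume was measured by caliper as (L×W×W)/2. %TGI = 100×[1 − AUC(treatment/d)/AUC(vehicle/d)] from the fitted growth curve per dose group, relative to vehicle.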
# 537-mel = experiment: Antitumor activity against human 537-mel cells harboring PTEN null mutation xenografted in mouse assessed as tumor growth inhibition at 10 mg/kg, po; assay type: functional; settings: read-out: TGI
# How it was run: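 Mice carrying human tumor xenografts dosed orally once daily for 21 consecutive days. Tumor volume measured by calipers as (L×W×W)/2. %TGI = 100×[1 − AUC(treatment/day)/AUC(vehicle/day)], using the area under the fitted growth curve relative to vehicle.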
# Calu-6 = experiment: Antitumor activity against human Calu-6 cells harboring KRAS Q61K and TP53 R196 mutant xenografted in mouse assessed as tumor growth inhibition at 5 mg/kg, po; assay type: functional; settings: read-out: TGI; how it was run: as §1
# A2058 [14] = experiment: Antiproliferative activity against human A2058 cells harboring BRAF V600E mutant assessed as reduction in cell viability incubated for 96 hrs in presence of 4-(2-(1H-indazol-4-yl)-6-((4-(methylsulfonyl)piperazin-1-yl)methyl)thieno[3,2-d]pyrimidin-4-yl)morpholine; assay type: functional, cell-based
# COLO-829 = experiment: Antiproliferative activity against human COLO-829 cells assessed as reduction in cell viability incubated for 96 hrs in presence of 4-(2-(1H-indazol-4-yl)-6-((4-(methylsulfonyl)piperazin-1-yl)methyl)thieno[3,2-d]pyrimidin-4-yl)morpholine; assay type: functional, cell-based
# A-375 = experiment: Antiproliferative activity against human A-375 cells assessed reduction in cell viability incubated for 4 days in presence of 4-(2-(1H-indazol-4-yl)-6-((4-(methylsulfonyl)piperazin-1-yl)methyl)thieno[3,2-d]pyrimidin-4-yl)morpholine by celltiter-glo assay; assay type: functional; settings: time 4 day
# How it was run: (§2)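 4-day CellTiter-Glo viability read-out on melanoma lines, cells exposed to increasing concentrations of each inhibitor alone and in combination.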
# Hs 294T = experiment: Antiproliferative activity against human Hs294T cells assessed reduction in cell viability incubated for 4 days in presence of 4-(2-(1H-indazol-4-yl)-6-((4-(methylsulfonyl)piperazin-1-yl)methyl)thieno[3,2-d]pyrimidin-4-yl)morpholine by celltiter-glo assay; assay type: functional; settings: time 4 day; how it was run: as §2
# LOX IMVI = experiment: Antiproliferative activity against human LOX IMVI cells assessed reduction in cell viability incubated for 4 days in presence of 4-(2-(1H-indazol-4-yl)-6-((4-(methylsulfonyl)piperazin-1-yl)methyl)thieno[3,2-d]pyrimidin-4-yl)morpholine by celltiter-glo assay; assay type: functional; settings: time 4 day; how it was run: as §2
# A2058 [15] = experiment: Inhibition of PI3K/MEK signaling pathway in human A2058 cells assessed as decrease in AKT phosphorylation by incubated for 24 hrs by Western blot analysis; assay type: cell-based
# [16] = Antitumor activity against human A375.X1 cells xenografted in mouse assessed as tumor growth inhibition at 15 mg/kg, po administered every third day for 21 days in presence of 4-(2-(1H-indazol-4-yl)-6-((4-(methylsulfonyl)piperazin-1-yl)methyl)thieno[3,2-d]pyrimidin-4-yl)morpholine; assay type: functional; settings: A375.X1, 504 h, time 21 day, read-out: TGI
# How it was run: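 Human tumor xenografts in mice. Drugs given orally, as single agents or combined with the PI3K inhibitor. Schedules were daily (QD) or every third day (Q3D) over 21 days. Tumor volume was measured by caliper as (L×W×W)/2. %TGI = 100×[1 − AUC(treatment/d)/AUC(vehicle/d)] from fitted growth curves, with group means. Tumor lysates were immunoblotted for pS6.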
# 888-mel [17] = experiment: Upregulation of Bim level in human 888-mel cells incubated for 24 hrs by immunoblotting analysis; assay type: functional, cell-based
# 888-mel [18] = experiment: (§3) Induction of apoptosis in human 888-mel cells assessed as increase in cleaved PARP level incubated for 24 hrs in presence of 4-(2-(1H-indazol-4-yl)-6-((4-(methylsulfonyl)piperazin-1-yl)methyl)thieno[3,2-d]pyrimidin-4-yl)morpholine by immunoblotting analysis; assay type: functional, cell-based
# 888-mel [19] = experiment: as §3, with “preincubated with compound” for “incubated”, “24 hrs followed by compound washout and measured after 2” for “24”; assay type: functional, cell-based
# How it was run: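 The medium was then exchanged to remove compound. Lysates were prepared 2 and 24 h after washout and immunoblotted for cleaved PARP, p-AKT and p-ERK using HRP secondary antibody and ECL.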
# A2058 [20] = experiment: Antitumor activity against human A2058 cells harboring BRAF V600E/PTEN deletion mutant xenografted in mouse assessed as suppression of S6 phosphorylation at 15 mg/kg, po administered every third day for 21 days and measured after 72 hrs post dose by Western blot analysis; assay type: functional, organism-based; settings: time 576.0 hrs
# Chain of Tyrosine-protein kinase ZAP-70 (P43403 whole entry): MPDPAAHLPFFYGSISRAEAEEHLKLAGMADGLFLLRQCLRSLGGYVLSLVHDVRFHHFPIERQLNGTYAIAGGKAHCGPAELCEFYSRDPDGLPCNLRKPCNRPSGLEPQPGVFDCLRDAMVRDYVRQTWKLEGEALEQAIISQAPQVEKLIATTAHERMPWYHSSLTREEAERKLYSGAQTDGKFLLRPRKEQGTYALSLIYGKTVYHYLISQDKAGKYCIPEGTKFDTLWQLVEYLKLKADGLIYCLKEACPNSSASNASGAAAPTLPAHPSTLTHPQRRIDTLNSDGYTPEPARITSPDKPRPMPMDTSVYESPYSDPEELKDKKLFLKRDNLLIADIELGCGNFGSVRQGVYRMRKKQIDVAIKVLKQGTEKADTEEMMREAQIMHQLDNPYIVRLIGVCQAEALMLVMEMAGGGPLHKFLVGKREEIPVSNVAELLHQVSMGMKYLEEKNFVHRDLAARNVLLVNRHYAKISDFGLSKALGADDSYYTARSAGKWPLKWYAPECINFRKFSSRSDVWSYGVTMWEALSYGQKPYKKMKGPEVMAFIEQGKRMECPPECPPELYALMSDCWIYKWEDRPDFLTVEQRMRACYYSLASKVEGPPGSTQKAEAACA
# Chain of Mitogen-activated protein kinase 1 (P28482 whole entry): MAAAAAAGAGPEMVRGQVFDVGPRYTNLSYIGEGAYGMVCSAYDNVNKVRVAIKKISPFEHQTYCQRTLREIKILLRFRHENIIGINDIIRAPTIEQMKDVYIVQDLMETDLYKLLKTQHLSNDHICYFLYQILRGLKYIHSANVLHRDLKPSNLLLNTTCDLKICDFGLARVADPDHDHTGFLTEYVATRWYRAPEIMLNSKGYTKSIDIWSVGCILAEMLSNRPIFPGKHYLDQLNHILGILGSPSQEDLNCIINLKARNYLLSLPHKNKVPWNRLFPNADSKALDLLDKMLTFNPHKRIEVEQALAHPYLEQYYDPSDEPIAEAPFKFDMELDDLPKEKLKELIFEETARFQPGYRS
# Chain of Ephrin type-A receptor 4 (P54764 whole entry): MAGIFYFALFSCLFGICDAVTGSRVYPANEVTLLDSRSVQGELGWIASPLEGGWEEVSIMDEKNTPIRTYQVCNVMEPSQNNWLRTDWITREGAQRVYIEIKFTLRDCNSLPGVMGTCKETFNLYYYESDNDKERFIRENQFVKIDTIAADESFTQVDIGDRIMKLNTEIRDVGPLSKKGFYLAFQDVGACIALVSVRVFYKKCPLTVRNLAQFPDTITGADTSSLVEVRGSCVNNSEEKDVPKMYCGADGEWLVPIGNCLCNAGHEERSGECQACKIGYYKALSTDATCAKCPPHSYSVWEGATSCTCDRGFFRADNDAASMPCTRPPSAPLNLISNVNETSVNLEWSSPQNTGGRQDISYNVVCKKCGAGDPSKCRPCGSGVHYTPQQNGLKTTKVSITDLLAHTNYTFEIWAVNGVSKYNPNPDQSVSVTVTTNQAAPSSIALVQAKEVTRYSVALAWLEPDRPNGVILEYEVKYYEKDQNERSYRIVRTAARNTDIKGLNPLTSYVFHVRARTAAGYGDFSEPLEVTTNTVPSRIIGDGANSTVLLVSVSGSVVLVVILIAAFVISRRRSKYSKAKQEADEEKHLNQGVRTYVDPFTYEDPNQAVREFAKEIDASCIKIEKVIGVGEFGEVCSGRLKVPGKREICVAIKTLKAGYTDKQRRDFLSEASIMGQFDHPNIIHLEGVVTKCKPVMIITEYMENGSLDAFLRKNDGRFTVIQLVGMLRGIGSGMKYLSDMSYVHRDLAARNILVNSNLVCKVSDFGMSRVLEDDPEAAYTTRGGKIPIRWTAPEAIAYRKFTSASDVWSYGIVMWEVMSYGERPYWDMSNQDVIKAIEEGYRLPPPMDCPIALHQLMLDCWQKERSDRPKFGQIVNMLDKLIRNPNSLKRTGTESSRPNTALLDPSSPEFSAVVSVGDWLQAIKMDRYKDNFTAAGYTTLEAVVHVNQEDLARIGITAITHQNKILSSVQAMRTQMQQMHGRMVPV
# Chain of Platelet-derived growth factor receptor alpha (P16234 whole entry): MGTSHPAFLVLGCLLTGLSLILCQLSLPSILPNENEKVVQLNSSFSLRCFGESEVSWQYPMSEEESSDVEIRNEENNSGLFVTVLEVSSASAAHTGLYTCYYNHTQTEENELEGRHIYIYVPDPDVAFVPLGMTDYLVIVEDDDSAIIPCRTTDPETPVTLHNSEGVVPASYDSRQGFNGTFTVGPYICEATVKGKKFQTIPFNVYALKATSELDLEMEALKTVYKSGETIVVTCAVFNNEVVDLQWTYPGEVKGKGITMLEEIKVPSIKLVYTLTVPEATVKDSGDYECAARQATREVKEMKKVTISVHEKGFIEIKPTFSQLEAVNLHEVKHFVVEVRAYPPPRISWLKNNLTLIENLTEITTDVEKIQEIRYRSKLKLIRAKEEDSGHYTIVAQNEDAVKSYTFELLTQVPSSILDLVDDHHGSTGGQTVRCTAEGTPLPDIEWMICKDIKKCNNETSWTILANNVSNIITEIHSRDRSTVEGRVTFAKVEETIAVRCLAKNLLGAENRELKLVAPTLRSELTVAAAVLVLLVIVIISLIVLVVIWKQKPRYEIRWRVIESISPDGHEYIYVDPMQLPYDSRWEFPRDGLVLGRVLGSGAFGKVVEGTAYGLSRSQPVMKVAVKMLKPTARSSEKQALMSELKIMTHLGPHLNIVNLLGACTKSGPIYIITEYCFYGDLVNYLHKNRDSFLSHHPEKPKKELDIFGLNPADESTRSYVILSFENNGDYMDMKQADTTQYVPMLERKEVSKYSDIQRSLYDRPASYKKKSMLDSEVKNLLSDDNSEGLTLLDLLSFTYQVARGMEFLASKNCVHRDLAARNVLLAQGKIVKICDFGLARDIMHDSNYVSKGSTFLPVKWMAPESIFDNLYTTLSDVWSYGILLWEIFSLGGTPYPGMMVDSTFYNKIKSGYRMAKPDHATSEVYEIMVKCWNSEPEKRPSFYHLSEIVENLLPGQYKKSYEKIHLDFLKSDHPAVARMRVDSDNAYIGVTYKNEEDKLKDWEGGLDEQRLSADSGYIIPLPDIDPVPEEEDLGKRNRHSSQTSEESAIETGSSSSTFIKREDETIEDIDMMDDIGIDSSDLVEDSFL
# Chain of Serine/threonine-protein kinase PAK 4 (O96013 whole entry): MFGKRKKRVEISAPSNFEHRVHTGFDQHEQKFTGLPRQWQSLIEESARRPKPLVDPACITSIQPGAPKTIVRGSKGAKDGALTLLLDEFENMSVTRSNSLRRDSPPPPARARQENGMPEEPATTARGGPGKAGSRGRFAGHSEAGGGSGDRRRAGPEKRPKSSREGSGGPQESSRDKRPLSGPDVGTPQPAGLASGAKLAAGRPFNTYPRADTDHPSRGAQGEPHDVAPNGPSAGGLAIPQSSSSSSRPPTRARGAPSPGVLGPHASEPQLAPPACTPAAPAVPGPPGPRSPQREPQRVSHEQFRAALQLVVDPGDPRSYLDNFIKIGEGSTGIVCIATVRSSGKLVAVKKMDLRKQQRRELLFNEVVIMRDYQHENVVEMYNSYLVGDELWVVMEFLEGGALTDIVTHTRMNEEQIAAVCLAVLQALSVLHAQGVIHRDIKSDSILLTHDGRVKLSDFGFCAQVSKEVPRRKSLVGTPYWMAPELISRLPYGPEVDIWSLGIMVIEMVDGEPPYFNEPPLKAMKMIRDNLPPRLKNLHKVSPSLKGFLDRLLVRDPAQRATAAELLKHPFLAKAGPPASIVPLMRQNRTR
# Chain of Serine/threonine-protein kinase Sgk1 (O00141 whole entry): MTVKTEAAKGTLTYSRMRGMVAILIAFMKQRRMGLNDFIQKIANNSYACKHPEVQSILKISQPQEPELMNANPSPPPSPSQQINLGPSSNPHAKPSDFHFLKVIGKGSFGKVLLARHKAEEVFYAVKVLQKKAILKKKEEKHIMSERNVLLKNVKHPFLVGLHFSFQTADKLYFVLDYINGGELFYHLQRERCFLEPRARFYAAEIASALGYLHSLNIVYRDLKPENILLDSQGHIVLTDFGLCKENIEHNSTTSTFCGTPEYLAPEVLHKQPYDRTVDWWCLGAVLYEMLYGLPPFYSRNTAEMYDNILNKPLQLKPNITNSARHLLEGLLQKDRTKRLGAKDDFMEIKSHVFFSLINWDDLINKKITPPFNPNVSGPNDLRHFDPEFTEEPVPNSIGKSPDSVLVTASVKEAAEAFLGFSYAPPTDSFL
# Chain of Protein kinase C beta type (P05771 whole entry): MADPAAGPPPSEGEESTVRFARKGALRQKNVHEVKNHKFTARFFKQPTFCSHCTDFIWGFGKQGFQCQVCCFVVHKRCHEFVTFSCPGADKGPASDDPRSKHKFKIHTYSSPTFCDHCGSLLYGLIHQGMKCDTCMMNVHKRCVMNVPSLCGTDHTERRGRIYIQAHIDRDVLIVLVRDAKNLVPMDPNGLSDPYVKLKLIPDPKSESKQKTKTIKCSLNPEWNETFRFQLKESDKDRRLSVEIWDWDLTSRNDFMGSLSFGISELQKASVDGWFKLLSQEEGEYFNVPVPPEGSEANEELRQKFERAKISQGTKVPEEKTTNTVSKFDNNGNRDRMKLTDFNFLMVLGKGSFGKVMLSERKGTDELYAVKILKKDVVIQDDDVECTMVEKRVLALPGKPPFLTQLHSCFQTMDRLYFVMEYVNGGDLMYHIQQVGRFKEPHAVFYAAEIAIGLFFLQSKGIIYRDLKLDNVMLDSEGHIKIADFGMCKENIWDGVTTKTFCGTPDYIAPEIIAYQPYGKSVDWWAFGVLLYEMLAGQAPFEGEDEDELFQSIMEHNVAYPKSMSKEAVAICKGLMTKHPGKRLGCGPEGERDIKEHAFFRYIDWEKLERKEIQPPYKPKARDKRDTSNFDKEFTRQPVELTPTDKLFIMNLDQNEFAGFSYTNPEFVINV
smiles,measurement,setting,value
O=C(c1ccc(F)c(F)c1Nc1ccc(I)cc1F)N1CC(O)([C@@H]2CCCCN2)C1 [COBIMETINIB],IC50,[1],> 10 µM
same,IC50,Ephrin type-A receptor 4,> 10 µM
same,IC50,[2],> 10 µM
same,IC50,[3],> 10 µM
same,IC50,[4],> 10 µM
same,IC50,[5],> 10 µM
same,IC50,[6],> 10 µM
same,IC50,[7],> 10 µM
same,IC50,[8],> 10 µM
same,IC50,[9],> 10 µM
same,IC50,[10],> 10 µM
same,IC50,[11],> 10 µM
same,IC50,[12],> 10 µM
same,IC50,[13],> 10 µM
same,inhibition in vivo at 5 mg/kg,MX1,26%
same,inhibition in vivo at 10 mg/kg,LoVo,98%
same,inhibition in vivo at 10 mg/kg,537-mel,96%
same,inhibition in vivo at 5 mg/kg,Calu-6,80%
same,Activity,A2058 [14],inactive
same,Activity,COLO-829,inactive
same,Activity,A-375,60%
same,Activity,Hs 294T,60%
same,Activity,LOX IMVI,60%
same,inhibition,A2058 [15],Active
same,inhibition in vivo at 15 mg/kg,[16],122%
same,Activity,888-mel [17],Active
same,Activity,888-mel [18],Active
same,Activity,888-mel [19],inactive
same,Activity,A2058 [20],Active

# Source: ChEMBL document CHEMBL5678805, “Intermittent administration of MEK inhibitor GDC-0973 plus PI3K inhibitor GDC-0941 triggers robust apoptosis and tumor growth inhibition” (Cancer Res, 2012)
